Exocytosis inh: lytic granule exocytosis inhibition | AID 651702 | 0.66% of 360,000 active | TALL-104 LAMP-1 surface exposure, flow cytometry; cells stimulated with thapsigargin and PMA | inhibition, % at 10 µM;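 active = inhibition above about 55%, limit read from the data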
VLA-4 inh: inhibition in a human VLA-4 binding assay. inhibition, % (about 7 µM as worked out from the volumes in the protocol). VLA-4 expressing cells, ligand binding flow cytometry. AID 2557. 0.2% of 330,000 active. P13612; in the data active = inhibition above about 50%
DAGLB inh: diacylglycerol lipase beta (human) inhibition. Q8NCG7. HEK293T DAGLB membrane lysate, EnzChek fluorogenic substrate. inhibition, % at 5.17 µM. 0.059% of 340,000 active. AID 504411; in the data active = inhibition above about 34%;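 note: 0% = enzyme with vehicle and 100% = wells lacking enzyme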
MT1-MMP act inh: blocks activation of human MT1-MMP | 0.061% of 360,000 active | GFP/RFP ratio change, % at 20 µM | HT1080 RFP-PRO-GFP cells, GFP/RFP ratio fluorescence, overnight; percent of plate control window, DMSO zero;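 active = GFP/RFP ratio change of at least 30% with cell ATP level not reduced by more than half and red fluorescence within 50% of control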
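Test system: HT1080 RFP-PRO-GFP cells; Benchmarks: DMSO and RFP-L50D-GFP cell wells; Timing: cells overnight before dosing, compound overnight, 37 °C, 5% CO2; Compound: one 20 µM compound dose with 1% DMSO; Read-out: GFP/RFP fluorescence ratio.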
FGF22 binding: binders of recombinant human FGF22 by thermal shift. SYPRO orange fluorescence; percent of sucrose octasulfate shift, DMSO zero. activity (Tm shift, normalised), % at 9.99 µM. Q9HCT0. 1.5% of 340,000 active;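 active = mean Tm shift, scaled 0 neutral to 100 positive control, at about 1.3% or above, every replicate too, limit read from the data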
ABCB6 inh MLPCN: human ABCB6 transporter inhibition; Q9NP58; fluorescence ratio to DMSO, % at 10 µM; AID 602162; K562-ABCB6 porphyrin accumulation, flow cytometry, 1 h; active compounds read low; 0.19% of 360,000 active;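 active = fluorescence ratio to DMSO below 75%, the collection mean minus 3 SD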;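 note: signal is porphyrin accumulated inside mitochondria; 100% equals median channel fluorescence of DMSO control wells; lower ratio means ABCB6 inhibition with less porphyrin fluorescence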
Target sequence (Q9NP58 whole entry, looked up): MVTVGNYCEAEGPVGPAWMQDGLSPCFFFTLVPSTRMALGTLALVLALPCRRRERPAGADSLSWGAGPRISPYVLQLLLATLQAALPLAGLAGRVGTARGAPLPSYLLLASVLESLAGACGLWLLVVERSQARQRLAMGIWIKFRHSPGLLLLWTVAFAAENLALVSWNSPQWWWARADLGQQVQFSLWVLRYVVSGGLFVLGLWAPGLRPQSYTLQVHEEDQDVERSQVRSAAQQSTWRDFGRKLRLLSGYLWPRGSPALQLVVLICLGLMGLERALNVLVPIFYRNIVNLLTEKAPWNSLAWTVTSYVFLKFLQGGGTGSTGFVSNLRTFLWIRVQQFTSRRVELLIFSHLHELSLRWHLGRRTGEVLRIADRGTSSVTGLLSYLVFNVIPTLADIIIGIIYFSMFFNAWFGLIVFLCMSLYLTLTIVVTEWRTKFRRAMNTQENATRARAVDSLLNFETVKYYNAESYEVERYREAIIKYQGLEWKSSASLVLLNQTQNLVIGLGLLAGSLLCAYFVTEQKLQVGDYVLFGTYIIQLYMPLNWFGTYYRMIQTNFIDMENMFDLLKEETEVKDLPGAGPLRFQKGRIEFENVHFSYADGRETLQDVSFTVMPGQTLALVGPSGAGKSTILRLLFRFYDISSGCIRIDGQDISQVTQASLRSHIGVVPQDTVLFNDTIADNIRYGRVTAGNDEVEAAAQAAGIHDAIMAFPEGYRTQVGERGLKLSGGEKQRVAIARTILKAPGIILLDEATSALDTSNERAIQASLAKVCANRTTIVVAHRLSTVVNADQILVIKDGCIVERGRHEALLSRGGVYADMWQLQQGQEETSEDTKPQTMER
VLA-4 mod pick: human VLA-4 allosteric modulation in cherry picked compounds. U937 cells, HUTS-21 LIBS mAb binding, flow cytometry; LDV ligand present at threefold Kd. inhibition, % at 6.7 µM. 2% of 1,300 active. shares compounds with VLA-4 inh; in the data active = inhibition above about 40%;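 note: 0% = ligand without compound and 100% = no ligand background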
* hit, by the source's call; x = not tested or not shown. An excerpt weighted towards active compounds, which were near 2% of everything screened.

SMILES	Exocytosis inh	VLA-4 inh	DAGLB inh	MT1-MMP act inh	FGF22 binding	ABCB6 inh MLPCN	VLA-4 mod pick
CCCCOc1ccc(C(=O)OCC(=O)N2CCCCCC2)cc1	10	10	-7	0	0	98	3
COc1cc(OC)cc(-c2sc3ccc(OC)cc3c2-c2ccc(OCCN3CCOCC3)cc2)c1	12	x	-6	-5	x	106	6
CN1CC(=O)Nc2ccccc2C1=O	5	42	-1	1	0	99	-10
CCC(=O)Nc1ccc2c(c1)C(=O)N(C)C[C@H](OC)[C@@H](C)CN(C(=O)c1ccccn1)[C@@H](C)CO2	x	x	x	x	0	x	x
CCC(=O)N1CC2(C1)[C@H](c1ccccc1)[C@H](CO)N2Cc1ccccc1F	x	x	x	x	0	x	x
CCCCNC(=O)C(Cc1ccccc1)NS(=O)(=O)c1ccc2c(c1)c(=O)n(C)c(=O)n2C (stereo not given)	-4	50*	-2	2	0	103	-5
O=C(COC(=O)c1cccnc1Cl)Nc1ccccc1OC(F)F	1	13	1	-1	0	99	x
COc1ccc(-c2nc3scc(-c4ccc(OC)c(OC)c4)c3c(=O)o2)cc1	-4	84*	2	3	x	100	7
CCc1cc2c(=O)n3c(nc2s1)-c1[nH]c2ccc(OC)cc2c1CC3	-2	45	-1	-4	0	102	-9
CC(C)CC(=O)Nc1ccc2c(c1)nc(CCN1CCOCC1)n2C	-1	43	-3	4	0	103	-18
NC(=O)CN1C(=O)C(=O)N(Cc2ccccc2)C1=O	2	42	0	0	1	101	0
COc1cccc(N(C(=O)CS(=O)CC(=O)Nc2ccc(F)cc2)C(C(=O)NC2CCCCC2)c2cccs2)c1 (stereo not given)	2	43	-2	2	x	97	5
COc1ccc(C(=O)/C=C/C(=O)N(CC(=O)NC2CCCCC2)Cc2cccs2)c(O)c1	53	63*	2	-6	0	101	28
CN1CC(=O)Nc2ccc(Br)cc2C1=O	8	52*	1	2	0	96	2
Cc1ccc(S(=O)(=O)N(C)C[C@@H]2Oc3ccc(NC(=O)Nc4ccc(C(F)(F)F)cc4)cc3C(=O)N([C@H](C)CO)C[C@H]2C)cc1	x	x	x	x	0	x	x
O=C(Nc1ccc2oc(-c3ccccc3)nc2c1)c1ccc2c(c1)OCCO2	0	60*	-2	13	x	98	2
COc1ccc(C(=O)c2c3ccccc3[n+]([O-])n2CCC(N)=O)cc1	1	55*	0	4	0	102	7
CCCNC(=O)Nc1ccc2c(c1)C(=O)N(C)[C@@H]1CC[C@H](CC(=O)O)O[C@H]1CO2	x	x	x	x	0	x	x
COc1ccc(S(=O)(=O)N(C)C[C@@H]2Oc3c(NC(=O)c4ccc(-c5nccs5)cc4)cccc3C(=O)N([C@H](C)CO)C[C@@H]2C)cc1	x	x	x	x	0	x	x
COc1ccc(Br)cc1CNC(=O)CCCc1cn(C)c2ccccc12	-1	53*	-14	-4	-1	97	-4
COCCCN(C(=O)CCOc1ccc(C)cc1)c1c(N)n(Cc2ccccc2)c(=O)[nH]c1=O	9	50*	0	-1	0	90	4
OC[C@H]1[C@@H](c2ccc(-c3cccnc3)cc2)[C@@H]2CN(CC3CCOCC3)CCCCN12	x	x	x	x	0	x	x
Cc1cc2c(cc1C)C(c1cccc(F)c1)CC(=O)N2 (stereo not given)	-1	0	2	4	0	102	-4
Cc1noc(C)c1S(=O)(=O)Nc1ccc2c(c1)C(=O)N([C@H](C)CO)C[C@H](C)[C@@H](CN(C)C(=O)Nc1ccc(C(F)(F)F)cc1)OCCCC[C@H](C)O2	x	x	x	x	0	x	x
O=C(O)CCC(=O)N1CCCC1	1	-3	-1	2	43*	100	x
SMILES	Exocytosis inh	VLA-4 inh	DAGLB inh	MT1-MMP act inh	FGF22 binding	ABCB6 inh MLPCN	VLA-4 mod pick
CC(Oc1cccc(Cl)c1)C(=O)Nc1nc(-c2ccccn2)cs1 (stereo not given)	3	53*	-7	1	0	104	-9
CC(C)(C)[C@H]1C=C(C(=O)Nc2ccccc2)O[C@@H](OCCCCO)C1	-7	21	-1	3	-1	91	7
CO[C@@H]1CN(C)C(=O)c2cc(NC(=O)C3CC3)ccc2OC[C@@H](C)N(Cc2ccncc2)C[C@@H]1C	x	x	x	x	0	x	x
CC1C(=O)N2CCCc3cc(S(=O)(=O)Nc4ccccc4C(N)=O)cc1c32 (stereo not given)	-4	9	1	4	0	98	-5
COc1ccc(-c2cn3c(C)c(C(=O)Nc4ccncc4)sc3n2)cc1	35	-6	-3	2	0	92	x
CN1CC(=O)N(CC(=O)Nc2ccc(Br)cc2F)C1=O	-1	70*	-2	-1	0	100	-2
CCOC(=O)C1(S(=O)(=O)c2ccc(Cl)cc2)CCN(Cc2ccc(Cl)cc2)CC1	-1	59*	-12	-2	x	94	5
CCOC(=O)[C@]12CCCC=C1N(Cc1ccccc1)C(=O)[C@H](CC(=O)NCc1ccc(C)o1)C2	-6	x	x	4	0	x	x
O=C(Nc1ccc(Cl)cc1)N[C@@H]1CC[C@@H](CCNS(=O)(=O)c2ccccc2F)O[C@@H]1CO	x	x	x	x	0	x	x
COC(=O)Cc1ccc(NC(=O)c2ccc(C)c(C)c2)cc1	-4	60*	-1	-2	x	99	11
CN1CCN(c2nc(-c3ccccc3O)nc3ccccc23)CC1	18	47	-3	-15	0	97	7
COc1ccc(NC(=O)c2ccc(-c3csc(C)n3)cc2)cc1	10	0	-1	4	0	96	x
O=C(CCSc1nnc(-c2ccncc2)o1)Nc1ccc(Cl)cc1	0	51*	0	3	x	94	0
CC(C)NC(=O)CCCC(=O)NC(C)C	-1	42	2	-6	0	100	-10
CCC(=O)c1ccc(OCC(=O)N2CCCC2)c(OC)c1	1	23	-3	1	44*	101	x
Nc1cccc(S(=O)(=O)Nc2ccccc2)c1	0	20	0	1	0	98	5
O=C1CC(c2ccco2)CC(O)=C1C=NCC1CCNCC1 (stereo not given)	4	92*	-2	-4	x	98	1
CO[C@@H]1CN(C)C(=O)c2ccc(NS(=O)(=O)c3ccccc3)cc2OC[C@H](C)N(C(=O)NC(C)C)C[C@H]1C	x	x	x	x	0	x	x

Screens: PubChem BioAssay, several laboratories
